The values below come from paper PMC7113734 (Antiviral Research, 2016).

Values joined by “and” are separate entries in the source; they are usually repeats but may differ in a detail not shown here. Equal entries are not always repeated. “Also recorded” adds a separate entry of the source.

The subject of data set [1] is SARS corona virus. Kind of data set: organism not typed. It is filed as cell-based.
Data set [2] concerns Venezuelan equine encephalitis virus. The data set is classed as cell-based.
Data set [3] deals with respiratory syncytial virus. Kind of data set: DMID antiviral screening, RSV. The data set is classed as cell-based.
In data set [4] the test system is tacaribe virus. Kind of data set: microbe, parasite or virus in culture. The data set is classed as cell-based. The note with it: Mammarenavirus tacaribeense.
Data set [5] has as its system rift valley fever virus. As to the kind of experiment: microbe, parasite or virus in culture. The data set is classed as cell-based.
The nature of data set [6]: Maximum tolerated dose, single oral administration. It is filed as in vivo, Sprague-Dawley rats. The note with it: single oral 750, 1000, 1500, 2000 mg/kg; rats. In a few lines: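 Single oral gavage in Sprague-Dawley rats, 8 per group (4 female, 4 male). Doses of 750, 1000, 1500 or 2000 mg/kg given in 5% DMSO/70% PEG400 in water, or 2000 mg/kg in 2% CMC-Na in water. Dose volume 10 mL/kg, or 20 mL/kg at 2000 mg/kg. Four-day observation after dosing: cageside and clinical signs, body weight, food consumption.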

The nature of data set [7]: Fourteen-day repeat dose toxicity study. The data set is classed as in vivo, Sprague-Dawley rats. The note with it: rats. Put shortly:
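Thirty-two Sprague-Dawley rats in four groups of 8, alongside a control article. Daily oral gavage for 14 days at 500, 1000 or 2000 mg/kg, given as suspension in 2% CMC-Na in water. Per group, 4 main animals necropsied Day 15 and 4 recovery animals Day 29. Blood for clinical pathology taken before sacrifice. Endpoints: clinical observations, body weight, food consumption, clinical chemistry, hematology, coagulation, urinalysis, organ weights, gross and microscopic pathology.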

The subject of data set [8] is HIVIIIB. As to the kind of experiment: Virucidal assay. It is filed as cell-based, HIV-1. The conditions noted are these: virions treated 20 min, washed, CEM-SS cells. Put shortly: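 Test compound incubated with undiluted HIV-1 IIIB for 20 min at 37 °C. Virus pelleted at 13,800 rpm, 4 °C, 90 min, then washed five times with culture medium. Pellet resuspended in RPMI to the predetermined titer of untreated virus and used to infect CEM-SS cells for 6 days at 37 °C/5% CO2. Infectivity read by XTT cell viability.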

The EC50 is the concentration needed to bring the measured effect to its halfway point. As for `NC(=O)CCNC(=O)c1ccccc1S` [MDH-1-38, N-(3-amino-3-oxopropyl)-2-mercaptobenzamide], the concentration giving a half-maximal response (EC50) in data set [1], in data set [4] and in data set [5] was approximately 20 µM in each case. Also, the antiviral activity result in data set [2] and in data set [3] was “failed to show any activity” throughout.

As for `CCCC(=O)OCSc1ccccc1C(=O)NCCC(N)=O` [NS1040, ((2-((3-amino-3-oxopropyl)carbamoyl)phenyl)thio)methyl butyrate], in data set [6], the “toxicity in MTD study” value is listed as “did not exhibit any toxicity at any dose”. Besides, in data set [7] (at the higher doses), the “urine observation in repeat dose study” value is on record as “cloudy urine samples were noted for some of the rats”. Also, the “toxicity in repeat dose study” value in data set [7] (oral 500, 1000, 2000 mg/kg for 14 consecutive days) is “no toxicity observed; also recorded: non-toxic”. In data set [8], the “concentration reducing infectivity of HIV virions (virucidal)” value is 50 µM and > 50 µM.
